Experimental data: ChEMBL document CHEMBL1147741, “Chroman/catechol hybrids: synthesis and evaluation of their activity against oxidative stress induced cellular damage” (J Med Chem, 2006); call rule not given here

What was measured:
[1] = test system: Radical scavenging activity; assay: Antioxidant potency assessed chemically; format: functional
How it was run: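 TEAC determined by the Rice-Evans and Miller method, using 0.3 mM trolox solution with data normalized to 1.0 mM trolox.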

Jurkat = assay: Activity against hydrogen peroxide induced DNA damage in Jurkat T cells; format: functional, cell-based, Homo sapiens
How it was run: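 Jurkat T cells (1.5 × 10⁵ per well, RPMI 1640 with 10% FCS) were preincubated 1 h at 37 °C, given compound 30 min before glucose oxidase (60 ng, about 11.8 µM H₂O₂/min), and exposed 10 min. Alkaline comet assay followed: lysis, unwinding at pH >13 for 40 min, electrophoresis at 1 V/cm for 30 min, Hoechst 33342 staining, visual scoring of 100 nucleoids. IC50 is the concentration halving strand breakage.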

HT-22 = assay: Inhibition of glutamate-induced oxytosis of mouse hippocampal HT22 cells; format: functional, cell-based
How it was run: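 HT22 cells were plated at 4000 per well in phenol-red-free DMEM-HEPES with dextran-charcoal-treated FBS for 24 h. Serial compound dilutions were added with or without 5 mM glutamate for 24 h at 37 °C, and viability was read by MTT formazan conversion. EC50 is the concentration giving glutamate-exposed viability 50% of non-exposed cells; 3-7 independent experiments, mean ± SEM.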

[2] = Homo sapiens, Jurkat, read-out: IC50

Compound	Activity [1]	IC50 (Jurkat; [2])	EC50 (HT-22)	IC50 (Jurkat; jurkat)
Cc1c(C)c2c(c(C)c1O)CCC(C)(C(=O)N1CCN(C(=O)/C=C/c3ccc(O)c(O)c3)CC1)O2 (stereo unspecified)	6.55 µM	50 µM	1.48 µM	–
Cc1c(C)c2c(c(C)c1O)CCC(C)(C(=O)NCCNC(=O)/C=C/c1ccc(O)c(O)c1)O2 (stereo unspecified)	6.5 µM	75 µM	7.36 µM	–
Cc1c(C)c2c(c(C)c1O)CCC(C)(C(=O)NCCN1CCN(C(=O)/C=C/c3ccc(O)c(O)c3)CC1)O2 (stereo unspecified)	6.24 µM	20 µM	6.35 µM	–
Cc1c(C)c2c(c3c1OC(c1ccc(O)c(O)c1)C3)CCC(C)(C)O2 (stereo unspecified)	5.9 µM	10 µM	1 µM	–
COc1ccc(CCc2c3c(c(C)c(C)c2OC)OC(C)(C)CC3)cc1OC	0.05 µM	–	4.59 µM	Not Active
O=C(O)/C=C/c1ccc(O)c(O)c1 [CAFFEIC ACID]	1.2 µM	–	–	Not Active
COc1ccc(C#Cc2c(O)c(C)c(C)c3c2CCC(C)(C)O3)cc1OC	–	–	> 10 µM	–
Cc1c(C)c2c(c(C)c1O)CCC(C)(C(=O)NCCNCCNC(=O)/C=C/c1ccc(O)c(O)c1)O2 (stereo unspecified)	6.33 µM	50 µM	> 10 µM	–
COc1c(C)c(C)c2c(c1CCc1ccc(O)c(O)c1)CCC(C)(C)O2	1.6 µM	10 µM	1.17 µM	–
Cc1c(C)c2c(c(CCc3ccc(O)c(O)c3)c1O)CCC(C)(C)O2	3.74 µM	5 µM	0.93 µM	–
COc1ccc(/C=C/c2c3c(c(C)c(C)c2OC)OC(C)(C)CC3)cc1OC	–	–	> 10 µM	–
COc1ccc(/C=C/C(=O)N2CCN(C(=O)C3(C)CCc4c(C)c(O)c(C)c(C)c4O3)CC2)cc1OC (stereo unspecified)	1.26 µM	–	0.65 µM	Not Active
Cc1c(C)c2c(c(C)c1O)CCC(C)(C(=O)O)O2 (stereo unspecified) [TROLOX]	1 µM	–	–	Not Active
Cc1c(C)c2c(c(C)c1O)CCC(C)(CNC(=O)/C=C/c1ccc(O)c(O)c1)O2 (stereo unspecified)	6.53 µM	25 µM	1.14 µM	–
O=c1c(O)c(-c2ccc(O)c(O)c2)oc2cc(O)cc(O)c12 [QUERCETIN]	4.3 µM	5 µM	2.98 µM	–
COc1c(C)c(C)c2c(c1NC(=O)/C=C/c1ccc(O)c(O)c1)CCC(C)(C)O2	6.53 µM	20 µM	> 10 µM	–
COc1c(C)c(C)c2c(c1CNC(=O)/C=C/c1ccc(O)c(O)c1)CCC(C)(C)O2	3.8 µM	1 µM	2.15 µM	–
Cc1c(C)c2c(c(NC(=O)/C=C/c3ccc(O)c(O)c3)c1O)CCC(C)(C)O2	4.28 µM	5 µM	1.23 µM	–
COc1c(C)c(C)c2c(c1C)CCC(C)(C(=O)N1CCN(C(=O)/C=C/c3ccc(O)c(O)c3)CC1)O2 (stereo unspecified)	6.12 µM	50 µM	2.11 µM	–
